From article PMC5538687 (International Journal of Nanomedicine, 2017)
Read-outs that look alike come from different tables or passages of the source.

Tests used:
Eca109 xenograft tumor = assay: In vivo imaging and biodistribution; set-up: species or system BALB/c-nude mice; settings: 100 μL, 100 nM by peptide, i.v.; 1 hour postinjection
mouse FAPα protein = molecular target: T1, mouse FAPα protein (Mus musculus, UniProt P97321); assay: In vitro protease assay with recombinant FAPα; assay type: biochemical; settings: 37°C
T1 sequence (P97321 1-761): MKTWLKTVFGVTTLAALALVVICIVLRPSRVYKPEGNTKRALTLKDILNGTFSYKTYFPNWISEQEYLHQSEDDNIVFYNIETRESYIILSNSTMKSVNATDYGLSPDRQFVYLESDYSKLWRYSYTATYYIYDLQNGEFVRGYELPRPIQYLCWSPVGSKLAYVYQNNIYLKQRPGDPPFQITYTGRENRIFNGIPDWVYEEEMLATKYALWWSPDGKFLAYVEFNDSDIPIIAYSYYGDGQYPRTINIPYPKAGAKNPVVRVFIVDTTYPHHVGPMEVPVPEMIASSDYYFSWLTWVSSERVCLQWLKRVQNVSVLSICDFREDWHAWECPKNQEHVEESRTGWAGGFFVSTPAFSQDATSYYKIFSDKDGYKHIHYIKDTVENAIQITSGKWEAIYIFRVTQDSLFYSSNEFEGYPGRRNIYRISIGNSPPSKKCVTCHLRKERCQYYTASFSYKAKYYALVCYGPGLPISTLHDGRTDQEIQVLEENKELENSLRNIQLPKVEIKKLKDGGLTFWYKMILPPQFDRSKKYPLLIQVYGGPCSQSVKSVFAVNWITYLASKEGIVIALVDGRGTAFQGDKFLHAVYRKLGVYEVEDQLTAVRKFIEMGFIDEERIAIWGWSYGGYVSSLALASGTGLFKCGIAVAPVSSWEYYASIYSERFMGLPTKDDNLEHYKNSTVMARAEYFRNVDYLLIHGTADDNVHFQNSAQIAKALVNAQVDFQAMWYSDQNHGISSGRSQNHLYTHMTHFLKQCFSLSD

[1] = system: Eca109 xenograft tumor (FAPα in tumor stroma); assay type: in vivo, BALB/c-nude mice; settings: for AUC of ROC curve, ESCC vs healthy mice: 1 hour urine, n=10 per group
Outline: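 BALB/c-nude mice aged 4–6 weeks were given 5×10⁶ Eca109 cells s.c. and grown 4 weeks to tumours of 100–300 mm³. Tumour-bearing and age-matched healthy mice (n=10 each) were co-injected via the tail vein with probe nanoparticles (100 μL PBS; 100 or 10 nM by peptide) plus control peptide at the same level. Urine was collected at set times, with 1 h urine used for diagnosis. It was stored at −80°C, diluted 1:10–10² in PBS/1% BSA, and run by ELISA in at least duplicate. ROC analysis was applied.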

Bio-eGvndneeGffsar-K [5-FAM]-GPGPNQC [marker-MNPs]
In vivo fluorescence imaging of tumor-bearing mice vs control (Eca109 xenograft tumor): strong fluorescent activation in the tumor region and bladder | Level of cleaved reporter peptides with increasing FAPα concentration (mouse FAPα protein; marker-MNPs 10 nM by peptide, recombinant FAPα 0.1–100 pM, 1 hour, ELISA, n=3 per dose): elevated levels of cleaved reporter peptides were detected by ELISA with increasing concentration of FAPα | Level of cleaved reporter peptides over time (mouse FAPα protein; marker-MNPs treated with 10 nM FAPα): increased over time | Sensitivity ([1]; 10 nM group): 90% | Specificity ([1]; 10 nM group): 97% | AUC of ROC curve, ESCC vs healthy mice ([1]; 10 nM group): 0.97 | Sensitivity ([1]; 100 nM group): 100% | Specificity ([1]; 100 nM group): 100% | AUC of ROC curve, ESCC vs healthy mice ([1]; 100 nM group): 1.0 | Time of peak concentration of cleaved reporter peptide in urine ([1]; 100 nM marker-MNPs i.v., ESCC tumor mice, n=3, ELISA): 60 min | Time at which urinary cleaved reporter dropped to the bottom line ([1]; 100 nM marker-MNPs i.v., ESCC tumor mice, postinjection): 150 min | Urine reporter in healthy mice ([1]; 100 nM marker-MNPs i.v., healthy mice, 0–180 min): not detectable | Ratio of reporter to reporter control, ESCC vs healthy mice ([1]; 1 hour postinjection urine, P<0.0001): significantly higher than in healthy control mice
